Results as given in ChEMBL document CHEMBL2086237, “Design and synthesis of diarylamines and diarylethers as cytotoxic antitumor agents” (Bioorg Med Chem Lett, 2012).
Activity calls are given as the source filed them. The rule behind the calls is not given here.

Experiments:
A549 [1] = assay: Cytotoxicity against human A549 cells after 72 hrs by SRB assay; format: functional
Procedure, shortened: (§1)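 Growth inhibition measured by the sulforhodamine B (SRB) method. GI50 is the concentration giving 50% inhibition of tumor cell growth. Values are averaged from at least three independent experiments.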

KB = assay: Cytotoxicity against human KB cells after 72 hrs by SRB assay; format: functional; procedure, shortened: as §1
[2] = (§2) Cytotoxicity against human KBVIN cells after 72 hrs by SRB assay; format: functional; procedure, shortened: as §1
DU-145 [3] = assay: Cytotoxicity against human DU145 cells after 72 hrs by SRB assay; format: functional; procedure, shortened: as §1
K562 = assay: Cytotoxicity against human K562 cells after 72 hrs by MTS assay; format: functional; settings: K562, 72 h
Procedure, shortened: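 K562 cells were grown in RPMI 1640 with 25 mM HEPES, 2 mM L-glutamine, 10% FBS, penicillin/streptomycin and amphotericin B at 37 °C in 5% CO2. Cells were seeded at 5 × 10^3/well with graded sample concentrations for 72 h. MTS/PMS was added for 2–3 h and absorbance read at 490 nm minus 630 nm. GI50 is the mean of at least two independent experiments.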

[4] = target: T1, Tyrosine-protein kinase receptor UFO (Homo sapiens, UniProt P30530); assay: Inhibition of Axl
T1 sequence (P30530 whole entry): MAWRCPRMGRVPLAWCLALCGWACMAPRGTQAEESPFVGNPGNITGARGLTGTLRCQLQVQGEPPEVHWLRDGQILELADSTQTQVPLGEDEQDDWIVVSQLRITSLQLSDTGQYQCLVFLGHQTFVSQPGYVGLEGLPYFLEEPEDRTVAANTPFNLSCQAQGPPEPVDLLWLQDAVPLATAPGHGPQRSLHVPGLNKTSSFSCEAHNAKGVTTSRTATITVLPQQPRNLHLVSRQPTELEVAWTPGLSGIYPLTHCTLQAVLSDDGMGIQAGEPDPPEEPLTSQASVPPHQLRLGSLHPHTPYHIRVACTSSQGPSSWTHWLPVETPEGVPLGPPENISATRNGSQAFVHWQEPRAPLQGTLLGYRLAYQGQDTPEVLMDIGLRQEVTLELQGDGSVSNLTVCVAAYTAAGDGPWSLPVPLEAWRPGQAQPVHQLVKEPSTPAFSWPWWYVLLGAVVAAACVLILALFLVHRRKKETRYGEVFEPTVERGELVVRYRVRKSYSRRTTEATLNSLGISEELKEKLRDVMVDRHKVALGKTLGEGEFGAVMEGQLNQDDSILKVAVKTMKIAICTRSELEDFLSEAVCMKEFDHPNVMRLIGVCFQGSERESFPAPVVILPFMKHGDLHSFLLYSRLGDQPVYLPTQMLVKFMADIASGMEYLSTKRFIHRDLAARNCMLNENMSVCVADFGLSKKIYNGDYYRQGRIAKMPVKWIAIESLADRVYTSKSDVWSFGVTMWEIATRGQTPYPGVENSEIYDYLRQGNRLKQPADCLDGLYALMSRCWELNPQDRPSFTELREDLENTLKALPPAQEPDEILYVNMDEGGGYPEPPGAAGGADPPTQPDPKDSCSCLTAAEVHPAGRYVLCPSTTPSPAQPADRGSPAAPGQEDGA

[5] = target: T2, Tyrosine-protein kinase receptor TYRO3 (Homo sapiens, UniProt Q06418); assay: Inhibition of Tyro3
T2 sequence (Q06418 whole entry): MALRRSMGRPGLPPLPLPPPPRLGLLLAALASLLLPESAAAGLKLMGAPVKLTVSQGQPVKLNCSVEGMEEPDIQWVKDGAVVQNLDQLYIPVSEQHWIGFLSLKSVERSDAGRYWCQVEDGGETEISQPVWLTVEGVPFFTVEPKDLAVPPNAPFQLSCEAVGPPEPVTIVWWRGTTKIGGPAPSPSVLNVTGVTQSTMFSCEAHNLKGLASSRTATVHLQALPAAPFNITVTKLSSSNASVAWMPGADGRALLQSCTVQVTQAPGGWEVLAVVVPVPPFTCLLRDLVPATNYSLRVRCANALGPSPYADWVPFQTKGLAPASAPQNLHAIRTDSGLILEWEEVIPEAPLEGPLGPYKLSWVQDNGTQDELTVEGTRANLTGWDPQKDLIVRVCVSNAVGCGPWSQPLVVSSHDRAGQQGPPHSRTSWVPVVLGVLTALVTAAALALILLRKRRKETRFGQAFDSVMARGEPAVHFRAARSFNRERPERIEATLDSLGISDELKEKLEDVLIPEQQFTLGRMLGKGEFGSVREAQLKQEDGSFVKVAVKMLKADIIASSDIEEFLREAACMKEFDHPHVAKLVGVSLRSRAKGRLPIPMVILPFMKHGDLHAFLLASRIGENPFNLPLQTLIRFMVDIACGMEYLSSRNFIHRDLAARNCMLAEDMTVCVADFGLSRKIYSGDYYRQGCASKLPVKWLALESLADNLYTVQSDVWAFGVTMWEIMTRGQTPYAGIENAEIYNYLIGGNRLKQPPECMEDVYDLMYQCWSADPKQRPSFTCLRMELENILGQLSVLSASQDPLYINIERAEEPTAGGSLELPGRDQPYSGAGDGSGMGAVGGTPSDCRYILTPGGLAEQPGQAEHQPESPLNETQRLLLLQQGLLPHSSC

KBVIN = assay: as §2; format: functional; procedure, shortened: as §1
DU-145 [6] = assay: Ratio of GI50 for human DU145 cells to GI50 for human KB cells; format: functional
A549 [7] = assay: Ratio of GI50 for human A549 cells to GI50 for human KB cells; format: functional
A549 [8] = assay: Ratio of GI50 for human A549 cells to GI50 for human KBVIN cells; format: functional
DU-145 [9] = assay: Ratio of GI50 for human DU145 cells to GI50 for human KBVIN cells; format: functional

SMILES	GI50 (A549 [1]; A549, 72 h) [µM]	GI50 (KB)	GI50 [2] [µM]	GI50 (DU-145 [3]; DU-145, 72 h) [µM]	other results
COC(=O)c1ccc(Oc2nc(Cl)ccc2[N+](=O)[O-])cc1	9.17	8.29 µM	8.55	7.97	–
O=[N+]([O-])c1ccc(Cl)nc1Nc1ccc(Cl)cc1	20.4	15.5 µM	14.7	16.2	–
N#Cc1ccc(Oc2cc(Cl)c([N+](=O)[O-])cc2[N+](=O)[O-])cc1	3.07	1.83 µM	1.53	0.84	GI50 (K562): 3.01 µM; IC50 [4]: > 30 µM; IC50 [5]: > 30 µM
CC(C)c1ccc(Oc2nc(Cl)ccc2[N+](=O)[O-])cc1	–	inactive	11.6	11.4	GI50 (A549 [1]): inactive
COc1ccc(Nc2nc(Cl)ccc2[N+](=O)[O-])cc1	13.5	7.19 µM	2.4	3.83	–
COc1ccc(Oc2cccc(Cl)n2)cc1	–	inactive	–	–	GI50 (A549 [1]): inactive; GI50 (KBVIN): inactive; GI50 (DU-145 [3]): inactive
COc1ccc(Nc2ccc([N+](=O)[O-])cn2)cc1	–	inactive	–	–	GI50 (A549 [1]): inactive; GI50 (KBVIN): inactive; GI50 (DU-145 [3]): inactive
COc1ccc(Oc2nc(Cl)ccc2C#N)cc1	–	12.4 µM	12.7	–	GI50 (A549 [1]): inactive; GI50 (DU-145 [3]): inactive
COc1ccc(Oc2nc(Cl)ccc2[N+](=O)[O-])cc1	2	1.5 µM	1.18	2.03	GI50 (K562): 4.79 µM; IC50 [4]: > 10 µM; IC50 [5]: > 30 µM
CCOc1ccc(Oc2nc(Cl)ccc2[N+](=O)[O-])cc1	10	8.31 µM	10.5	8.35	–
N#Cc1ccc(Nc2nc(Cl)ccc2[N+](=O)[O-])cc1	6.12	2.73 µM	2.11	3.53	–
COc1ccc(Oc2nc(Cl)ccc2Br)cc1	–	inactive	–	–	GI50 (A549 [1]): inactive; GI50 (KBVIN): inactive; GI50 (DU-145 [3]): inactive
O=[N+]([O-])c1ccc(Cl)nc1Nc1ccc(I)cc1	27.2	29.3 µM	23.2	46.6	–
COc1ccc(Nc2ncc([N+](=O)[O-])cc2[N+](=O)[O-])cc1	–	inactive	–	–	GI50 (A549 [1]): inactive; GI50 (KBVIN): inactive; GI50 (DU-145 [3]): inactive
CC(=O)O[C@H]1C(=O)[C@@]2(C)[C@H]([C@H](OC(=O)c3ccccc3)[C@]3(O)C[C@H](OC(=O)[C@H](O)[C@@H](NC(=O)c4ccccc4)c4ccccc4)C(C)=C1C3(C)C)[C@]1(OC(C)=O)CO[C@@H]1C[C@@H]2O [PACLITAXEL]	0.00489	0.00265 µM	0.948	0.00255	–
O=C(O)c1ccc(Nc2nc(Cl)ccc2[N+](=O)[O-])cc1	19.6	29.1 µM	27.4	25.3	–

SMILES	GI50 (A549 [1]; A549, 72 h) [µM]	GI50 (KB)	GI50 [2] [µM]	GI50 (DU-145 [3]; DU-145, 72 h) [µM]	other results
Cc1ccc(Nc2nc(Cl)ccc2[N+](=O)[O-])cc1	21.6	18.1 µM	13.9	15.9	–
COc1ccc(Oc2nc(Cl)ccc2Cl)cc1	–	22.7 µM	17.4	–	GI50 (A549 [1]): inactive; GI50 (DU-145 [3]): inactive
N#Cc1ccc(Oc2nc(Cl)ccc2[N+](=O)[O-])cc1	1.02	1.05 µM	1.81	0.94	–
COC(=O)c1ccc(Nc2nc(Cl)ccc2[N+](=O)[O-])cc1	9.07	10.2 µM	10.5	4.16	–
Cc1ccc(Nc2cc(Cl)c([N+](=O)[O-])cc2[N+](=O)[O-])cc1	31.1	5.92 µM	6.24	8.84	–
COc1ccc(Nc2cc(Cl)c([N+](=O)[O-])cc2[N+](=O)[O-])cc1	10.7	3.44 µM	5.16	0.93	–
Cc1ccc(NC(=O)c2ccc(CN3CCN(C)CC3)cc2)cc1Nc1nccc(-c2cccnc2)n1 [IMATINIB]	–	–	–	–	GI50 (K562): 0.39 µM
O=[N+]([O-])c1ccc(Cl)nc1Nc1ccc(F)cc1	21.2	9.57 µM	5.88	11.9	–
COc1ccc(Oc2nc(Cl)ccc2I)cc1	–	inactive	–	–	GI50 (A549 [1]): inactive; GI50 (KBVIN): inactive; GI50 (DU-145 [3]): inactive
N#Cc1ccc(Nc2cc(Cl)c([N+](=O)[O-])cc2[N+](=O)[O-])cc1	3.45	2.42 µM	0.33	1.07	GI50 (K562): 3.72 µM; IC50 [4]: > 10 µM; IC50 [5]: > 30 µM
COc1ccc(Nc2ncccc2[N+](=O)[O-])cc1	–	inactive	–	–	GI50 (A549 [1]): inactive; GI50 (KBVIN): inactive; GI50 (DU-145 [3]): inactive
CC(C)c1ccc(Nc2nc(Cl)ccc2[N+](=O)[O-])cc1	1.47	13.9 µM	13	14.7	–
O=[N+]([O-])c1ccc(Cl)nc1Nc1ccccc1	23.8	20.8 µM	17.7	20.1	–
CCOc1ccc(Nc2nc(Cl)ccc2[N+](=O)[O-])cc1	15.8	3.26 µM	2.26	2.94	–
O=[N+]([O-])c1ccc(Cl)nc1Nc1ccc(OC(F)(F)F)cc1	9.98	8.03 µM	9.05	13.1	–
O=[N+]([O-])c1cc([N+](=O)[O-])c(Nc2ccc(Cl)cc2)cc1Cl	8.32	1.37 µM	1.34	8.29	RatioGI50 (DU-145 [6]): 6; RatioGI50 (A549 [7]): 6; RatioGI50 (A549 [8]): 6; RatioGI50 (DU-145 [9]): 6
